Assay results from ChEMBL document CHEMBL1126625, “7-Azetidinylquinolones as antibacterial agents. Synthesis and structure-activity relationships” (J Med Chem, 1993).
In brackets after ≈: the same amount, converted by molar mass.

Legend:
Assay type in all cases: functional
[1] = test system: Bacillus cereus; test: Minimum inhibitory concentration (MIC) preventing growth of Bacillus cereus
[2] = test system: Bacillus subtilis; test: Minimum inhibitory concentration (MIC) preventing growth of Bacillus subtilis
[3] = test system: Escherichia coli; test: Minimum inhibitory concentration (MIC)preventing growth of Escherichia coli
[4] = test system: Escherichia coli; test: Efficacy on systemic infections after oral administration in mice was determined against Escherichia coli HM-42
Procedure, shortened: (§1)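 Mouse protection test using 4 groups of 10 mice. Mice were infected intraperitoneally with a bacterial suspension slightly above LD100. A single oral dose was given immediately after infection, with four doses, one per group, chosen from in vitro activity. Survival was scored after one week, and ED50 (total mg/kg protecting 50% of mice) was interpolated from group survival rates.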

[5] = test system: Klebsiella pneumoniae; test: Minimum inhibitory concentration (MIC)preventing growth of Klebsiella pneumoniae
[6] = test system: Morganella morganii; test: Minimum inhibitory concentration (MIC) preventing growth of Morganella morganii
[7] = test system: Pseudomonas aeruginosa; test: Efficacy on systemic infections after oral administration in mice was determined against Pseudomonas aeruginosa HS-116; procedure, shortened: as §1
[8] = test system: Proteus vulgaris; test: Minimum inhibitory concentration (MIC) preventing growth of Proteus vulgaris
[9] = test system: Staphylococcus epidermidis; test: Minimum inhibitory concentration (MIC) preventing growth of Staphylococcus epidermidis
[10] = test system: Staphylococcus aureus; test: Minimum inhibitory concentration (MIC) preventing growth of […]
[11] = test system: Staphylococcus aureus; test: Efficacy on systemic infections after oral administration in mice was determined against […] HS-93; procedure, shortened: as §1
[12] = test system: Enterococcus faecalis; test: Minimum inhibitory concentration (MIC) preventing growth of Streptococcus faecalis ATCC 10541
[13] = test system: Enterobacter cloacae; test: Minimum inhibitory concentration (MIC)preventing growth of Enterobacter cloacae
[14] = test system: Pseudomonas aeruginosa; test: Minimum inhibitory concentration (MIC)preventing growth of Pseudomonas aeruginosa

| SMILES | MIC [1] | MIC [2] | MIC [3] | ED50 [4] | MIC [5] | MIC [6] | ED50 [7] | MIC [8] | MIC [9] | MIC [10] | ED50 [11] | MIC [12] | MIC [13] | MIC [14] |
| --- | --- | --- | --- | --- | --- | --- | --- | --- | --- | --- | --- | --- | --- | --- |
| CN(C)C1(C)CN(c2cc3c(cc2F)c(=O)c(C(=O)O)cn3C2CC2)C1 | 0.25 µg/mL (≈ 0.696 µM) | 0.06 µg/mL (≈ 0.167 µM) | 0.25 µg/mL (≈ 0.696 µM) | 2.7 mg/kg | 0.25 µg/mL (≈ 0.696 µM) | 0.25 µg/mL (≈ 0.696 µM) | 296 mg/kg | 0.5 µg/mL (≈ 1.39 µM) | 0.25 µg/mL (≈ 0.696 µM) | 0.25 µg/mL (≈ 0.696 µM) | 16.1 mg/kg | 2 µg/mL (≈ 5.56 µM) | 0.25 µg/mL (≈ 0.696 µM) | 4 µg/mL (≈ 11.1 µM) |
| CCn1cc(C(=O)O)c(=O)c2c(N)c(F)c(N3CC(C)(N)C3)c(F)c21 | 1 µg/mL (≈ 2.84 µM) | 0.12 µg/mL (≈ 0.341 µM) | 0.25 µg/mL (≈ 0.71 µM) | – | 0.25 µg/mL (≈ 0.71 µM) | 0.25 µg/mL (≈ 0.71 µM) | – | 0.5 µg/mL (≈ 1.42 µM) | 0.5 µg/mL (≈ 1.42 µM) | 0.5 µg/mL (≈ 1.42 µM) | – | 1 µg/mL (≈ 2.84 µM) | 0.25 µg/mL (≈ 0.71 µM) | 2 µg/mL (≈ 5.68 µM) |
| CC1(N)CN(c2c(F)c(N)c3c(=O)c(C(=O)O)cn(C4CC4)c3c2F)C1 | 0.06 µg/mL (≈ 0.165 µM) | 0.015 µg/mL (≈ 0.0412 µM) | 0.015 µg/mL (≈ 0.0412 µM) | 3.3 mg/kg | 0.015 µg/mL (≈ 0.0412 µM) | 0.015 µg/mL (≈ 0.0412 µM) | 71 mg/kg | 0.12 µg/mL (≈ 0.329 µM) | 0.06 µg/mL (≈ 0.165 µM) | 0.06 µg/mL (≈ 0.165 µM) | 7.2 mg/kg | 0.25 µg/mL (≈ 0.686 µM) | 0.015 µg/mL (≈ 0.0412 µM) | 0.5 µg/mL (≈ 1.37 µM) |
| NC(=O)C1CN(c2c(F)cc3c(=O)c(C(=O)O)cn(C4CC4)c3c2F)C1 | 0.25 µg/mL (≈ 0.688 µM) | 0.06 µg/mL (≈ 0.165 µM) | 0.25 µg/mL (≈ 0.688 µM) | – | 0.06 µg/mL (≈ 0.165 µM) | 0.25 µg/mL (≈ 0.688 µM) | – | 0.25 µg/mL (≈ 0.688 µM) | 0.5 µg/mL (≈ 1.38 µM) | 0.25 µg/mL (≈ 0.688 µM) | – | 0.5 µg/mL (≈ 1.38 µM) | 0.25 µg/mL (≈ 0.688 µM) | 4 µg/mL (≈ 11 µM) |
| CS(=O)(=O)OC1CN(c2c(F)cc3c(=O)c(C(=O)O)cn(C4CC4)c3c2F)C1 | 0.12 µg/mL (≈ 0.29 µM) | 0.015 µg/mL (≈ 0.0362 µM) | 0.25 µg/mL (≈ 0.603 µM) | – | 0.015 µg/mL (≈ 0.0362 µM) | 0.5 µg/mL (≈ 1.21 µM) | – | 0.25 µg/mL (≈ 0.603 µM) | 0.06 µg/mL (≈ 0.145 µM) | 0.06 µg/mL (≈ 0.145 µM) | – | 0.5 µg/mL (≈ 1.21 µM) | 0.5 µg/mL (≈ 1.21 µM) | 8 µg/mL (≈ 19.3 µM) |
| CNC1CN(c2cc3c(cc2F)c(=O)c2c(=O)[nH]sc2n3C2CC2)C1 | 0.12 µg/mL (≈ 0.333 µM) | 0.03 µg/mL (≈ 0.0832 µM) | 0.03 µg/mL (≈ 0.0832 µM) | – | 0.12 µg/mL (≈ 0.333 µM) | 0.06 µg/mL (≈ 0.166 µM) | – | 0.12 µg/mL (≈ 0.333 µM) | 0.12 µg/mL (≈ 0.333 µM) | 0.12 µg/mL (≈ 0.333 µM) | – | 0.25 µg/mL (≈ 0.694 µM) | 0.12 µg/mL (≈ 0.333 µM) | 0.5 µg/mL (≈ 1.39 µM) |
| CC1(N)CN(c2c(F)cc3c(=O)c(C(=O)O)cn(-c4ccc(F)cc4)c3c2Cl)C1 | 0.06 µg/mL (≈ 0.143 µM) | 0.015 µg/mL (≈ 0.0357 µM) | 0.03 µg/mL (≈ 0.0715 µM) | 0.4 mg/kg | 0.03 µg/mL (≈ 0.0715 µM) | 0.12 µg/mL (≈ 0.286 µM) | 54.9 mg/kg | 0.12 µg/mL (≈ 0.286 µM) | 0.06 µg/mL (≈ 0.143 µM) | 0.06 µg/mL (≈ 0.143 µM) | 1.1 mg/kg | 0.25 µg/mL (≈ 0.596 µM) | 0.06 µg/mL (≈ 0.143 µM) | 0.5 µg/mL (≈ 1.19 µM) |
| CC1(O)CN(c2cc3c(cc2F)c(=O)c(C(=O)O)cn3C2CC2)C1 | 0.12 µg/mL (≈ 0.361 µM) | 0.06 µg/mL (≈ 0.181 µM) | 0.25 µg/mL (≈ 0.752 µM) | – | 0.06 µg/mL (≈ 0.181 µM) | 0.25 µg/mL (≈ 0.752 µM) | – | 0.12 µg/mL (≈ 0.361 µM) | 0.12 µg/mL (≈ 0.361 µM) | 0.12 µg/mL (≈ 0.361 µM) | – | 1 µg/mL (≈ 3.01 µM) | 0.12 µg/mL (≈ 0.361 µM) | 2 µg/mL (≈ 6.02 µM) |
| O=C(O)c1cn(C2CC2)c2c(F)c(N3CC(O)C3)c(F)cc2c1=O | 0.03 µg/mL (≈ 0.0892 µM) | 0.007 µg/mL (≈ 0.0208 µM) | 0.06 µg/mL (≈ 0.178 µM) | 11.3 mg/kg | 0.007 µg/mL (≈ 0.0208 µM) | 0.06 µg/mL (≈ 0.178 µM) | 61.3 mg/kg | 0.06 µg/mL (≈ 0.178 µM) | 0.12 µg/mL (≈ 0.357 µM) | 0.06 µg/mL (≈ 0.178 µM) | 29.7 mg/kg | 0.5 µg/mL (≈ 1.49 µM) | 0.06 µg/mL (≈ 0.178 µM) | 2 µg/mL (≈ 5.95 µM) |
| CC1(N)CN(c2c(F)cc3c(=O)c(C(=O)O)cn(-c4ccc(F)cc4)c3c2F)C1 | 0.12 µg/mL (≈ 0.298 µM) | 0.12 µg/mL (≈ 0.298 µM) | 0.25 µg/mL (≈ 0.62 µM) | 3.2 mg/kg | 0.015 µg/mL (≈ 0.0372 µM) | 0.25 µg/mL (≈ 0.62 µM) | 159 mg/kg | 1 µg/mL (≈ 2.48 µM) | 0.12 µg/mL (≈ 0.298 µM) | 0.12 µg/mL (≈ 0.298 µM) | 10.9 mg/kg | 2 µg/mL (≈ 4.96 µM) | 0.25 µg/mL (≈ 0.62 µM) | 2 µg/mL (≈ 4.96 µM) |
| O=C(O)c1cn(C2CC2)c2c(F)c(N3CC(N4CCCC4)C3)c(F)cc2c1=O | 0.12 µg/mL (≈ 0.308 µM) | 0.06 µg/mL (≈ 0.154 µM) | 0.06 µg/mL (≈ 0.154 µM) | – | 0.12 µg/mL (≈ 0.308 µM) | 0.12 µg/mL (≈ 0.308 µM) | – | 0.25 µg/mL (≈ 0.642 µM) | 0.12 µg/mL (≈ 0.308 µM) | 0.12 µg/mL (≈ 0.308 µM) | – | 0.5 µg/mL (≈ 1.28 µM) | 0.06 µg/mL (≈ 0.154 µM) | 2 µg/mL (≈ 5.14 µM) |
| CC1(n2cccc2)CN(c2c(F)cc3c(=O)c(C(=O)O)cn(C4CC4)c3c2F)C1 | 0.25 µg/mL (≈ 0.626 µM) | 0.015 µg/mL (≈ 0.0376 µM) | 1 µg/mL (≈ 2.5 µM) | – | 0.25 µg/mL (≈ 0.626 µM) | 1 µg/mL (≈ 2.5 µM) | – | 1 µg/mL (≈ 2.5 µM) | 0.25 µg/mL (≈ 0.626 µM) | 0.25 µg/mL (≈ 0.626 µM) | – | 2 µg/mL (≈ 5.01 µM) | 2 µg/mL (≈ 5.01 µM) | 8 µg/mL (≈ 20 µM) |
| CNC1(C)CN(c2cc3c(cc2F)c(=O)c2c(=O)[nH]sc2n3C2CC2)C1 | 0.06 µg/mL (≈ 0.16 µM) | 0.03 µg/mL (≈ 0.0801 µM) | 0.03 µg/mL (≈ 0.0801 µM) | – | 0.03 µg/mL (≈ 0.0801 µM) | 0.06 µg/mL (≈ 0.16 µM) | – | 0.12 µg/mL (≈ 0.32 µM) | 0.06 µg/mL (≈ 0.16 µM) | 0.06 µg/mL (≈ 0.16 µM) | – | 0.06 µg/mL (≈ 0.16 µM) | 0.06 µg/mL (≈ 0.16 µM) | 0.5 µg/mL (≈ 1.34 µM) |
